# According to ChEMBL document CHEMBL4330069, “Boosting the efficacy of anti-MRSA β-lactam antibiotics via an easily accessible, non-cytotoxic and orally bioavailable FtsZ inhibitor” (Eur J Med Chem, 2019):
# Columns and labels:
# [1] = test system: Staphylococcus aureus; test: Synergistic antibacterial activity against multidrug-resistant Staphylococcus aureus isolate 231 in presence of meropenem by broth microdilution assay; assay type: functional
# How it was run: (§1)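 Clinical MRSA isolate panel; compound and β-lactam tested alone and in combination by CLSI broth microdilution, compounds dissolved in DMSO, growth inhibition scored by eye, run in duplicate. FIC index = FIC(compound) + FIC(drug), each the MIC in combination divided by the MIC alone; an index ≤ 0.5 was called synergy.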
# [2] = test system: Staphylococcus aureus; test: Synergistic antibacterial activity against multidrug-resistant Staphylococcus aureus isolate 2516 in presence of methicillin by broth microdilution assay; assay type: functional
# How it was run: (§2)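 CLSI broth microdilution on clinical MRSA isolates. MICs were measured for the β-lactam alone, the test agent alone and the two combined. Compounds were dissolved in DMSO, and growth inhibition was scored by eye. FIC index is the sum, over both agents, of MIC in combination divided by MIC alone. An FIC index ≤0.5 was taken as synergy.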
# [3] = test system: Staphylococcus aureus; test: Synergistic antibacterial activity against multidrug-resistant Staphylococcus aureus isolate 200 in presence of cloxacillin by broth microdilution assay; assay type: functional; how it was run: as §1
# [4] = test system: Staphylococcus aureus; test: Synergistic antibacterial activity against multidrug-resistant Staphylococcus aureus isolate 2224 in presence of cefuroxime by broth microdilution assay; assay type: functional; how it was run: as §1
# [5] = test system: Staphylococcus aureus; test: Antibacterial activity against multidrug-resistant Staphylococcus aureus isolate 1136 by broth microdilution assay; assay type: functional
# How it was run: (§3)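 Broth microdilution MIC per CLSI guidelines against clinical MRSA isolates, for β-lactams and test compound alone and in combination. Compounds were dissolved in DMSO. Growth was read by eye, in duplicate. FIC index = FIC(compound) + FIC(drug); synergy defined as FIC index ≤0.5.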
# [6] = test system: Staphylococcus aureus; test: Synergistic antibacterial activity against multidrug-resistant Staphylococcus aureus isolate 2224 in presence of cloxacillin by broth microdilution assay; assay type: functional; how it was run: as §1
# [7] = test system: Staphylococcus aureus; test: Synergistic antibacterial activity against multidrug-resistant Staphylococcus aureus isolate 2901 in presence of meropenem by broth microdilution assay; assay type: functional; how it was run: as §2
# [8] = test system: Staphylococcus aureus; test: Antibacterial activity against multidrug-resistant Staphylococcus aureus isolate 417 by broth microdilution assay; assay type: functional; how it was run: as §3
# [9] = test system: Staphylococcus aureus; test: Synergistic antibacterial activity against multidrug-resistant Staphylococcus aureus isolate 1717 in presence of methicillin by broth microdilution assay; assay type: functional; how it was run: as §1
# [10] = test system: Staphylococcus aureus; test: Synergistic antibacterial activity against multidrug-resistant Staphylococcus aureus isolate 3580 assessed as fractional Inhibitory concentration index in presence of meropenem by broth microdilution assay; assay type: functional
# [11] = test system: Staphylococcus aureus; test: Synergistic antibacterial activity against multidrug-resistant Staphylococcus aureus isolate 1749 assessed as fractional Inhibitory concentration index in presence of meropenem by broth microdilution assay; assay type: functional
# How it was run: (§4)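 CLSI broth microdilution run on clinical MRSA isolates with each β-lactam alone, the test agent alone, and the two combined; agents dissolved in DMSO. Growth inhibition was read by eye. FIC index = FIC(compound) + FIC(β-lactam), where each FIC is the MIC in combination divided by the MIC alone. An index ≤0.5 was taken as synergy.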
# [12] = test system: Staphylococcus aureus; test: Synergistic antibacterial activity against multidrug-resistant Staphylococcus aureus isolate 2490 in presence of amoxicillin by broth microdilution assay; assay type: functional; how it was run: as §1
# [13] = test system: Staphylococcus aureus; test: Synergistic antibacterial activity against multidrug-resistant Staphylococcus aureus isolate 1717 in presence of cefuroxime by broth microdilution assay; assay type: functional; how it was run: as §1
# [14] = test system: Staphylococcus aureus; test: Synergistic antibacterial activity against multidrug-resistant Staphylococcus aureus isolate 1344 in presence of cefuroxime by broth microdilution assay; assay type: functional; how it was run: as §1
# [15] = test system: Staphylococcus aureus; test: Antibacterial activity against multidrug-resistant Staphylococcus aureus isolate 3332 by broth microdilution assay; assay type: functional; how it was run: as §3
# [16] = test system: Staphylococcus aureus; test: Synergistic antibacterial activity against multidrug-resistant Staphylococcus aureus isolate 231 in presence of cefuroxime by broth microdilution assay; assay type: functional; how it was run: as §1
# [17] = test system: Staphylococcus aureus; test: Synergistic antibacterial activity against multidrug-resistant Staphylococcus aureus isolate 1449 assessed as fractional Inhibitory concentration index in presence of cloxacillin by broth microdilution assay; assay type: functional; how it was run: as §4
# [18] = test system: Staphylococcus aureus; test: Synergistic antibacterial activity against multidrug-resistant Staphylococcus aureus isolate 2516 assessed as fractional Inhibitory concentration index in presence of cloxacillin by broth microdilution assay; assay type: functional; how it was run: as §4
# [19] = test system: Staphylococcus aureus; test: Synergistic antibacterial activity against multidrug-resistant Staphylococcus aureus isolate 2224 in presence of methicillin by broth microdilution assay; assay type: functional; how it was run: as §1
# [20] = test system: Staphylococcus aureus; test: Synergistic antibacterial activity against multidrug-resistant Staphylococcus aureus isolate 231 assessed as fractional Inhibitory concentration index in presence of meropenem by broth microdilution assay; assay type: functional; how it was run: as §4
# [21] = test system: Staphylococcus aureus; test: Antibacterial activity against Staphylococcus aureus ATCC 29213 after 20 hrs; assay type: functional; conditions: ATCC 29213, 20 h
# How it was run: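 Broth microdilution MIC per CLSI guidelines, compounds dissolved in DMSO. Resistant mutants were selected by serial passage of ATCC 29213 in LB at 37 °C with shaking at 250 rpm. Each 20 h culture started at half the MIC, and the concentration was doubled at each transfer. Growth inhibition was read by eye, in duplicate.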
# [22] = Oral bioavailability in Sprague-Dawley rat at 50 mg/kg by UPLC-MS/MS analysis; assay type: ADME, organism-based; conditions: in vivo
# How it was run: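 Male Sprague–Dawley rats (250-280 g) dosed IV at 1 mg/kg or by oral feeding at 50 mg/kg. Jugular blood taken from 5 to 420 min (IV) or 2 to 600 min (oral). Plasma proteins precipitated with methanol, then analysed by UPLC-MS/MS with positive ESI. Parameters from non-compartmental analysis.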
# [23] = test system: Staphylococcus aureus; test: Synergistic antibacterial activity against multidrug-resistant Staphylococcus aureus isolate 200 in presence of methicillin by broth microdilution assay; assay type: functional; how it was run: as §1
# [24] = test system: Staphylococcus aureus; test: Synergistic antibacterial activity against multidrug-resistant Staphylococcus aureus isolate 200 assessed as fractional Inhibitory concentration index in presence of cloxacillin by broth microdilution assay; assay type: functional; how it was run: as §4
# [25] = test system: Staphylococcus aureus; test: Synergistic antibacterial activity against multidrug-resistant Staphylococcus aureus isolate 2490 in presence of cefuroxime by broth microdilution assay; assay type: functional; how it was run: as §1
# [26] = test system: Staphylococcus aureus; test: Synergistic antibacterial activity against multidrug-resistant Staphylococcus aureus isolate 3332 in presence of cloxacillin by broth microdilution assay; assay type: functional; how it was run: as §2
# [27] = test system: Staphylococcus aureus; test: Synergistic antibacterial activity against multidrug-resistant Staphylococcus aureus isolate 85 in presence of meropenem by broth microdilution assay; assay type: functional
# [28] = test system: Staphylococcus aureus; test: Synergistic antibacterial activity against multidrug-resistant Staphylococcus aureus isolate 2728 assessed as fractional Inhibitory concentration index in presence of cloxacillin by broth microdilution assay; assay type: functional
# [29] = test system: Staphylococcus aureus; test: Synergistic antibacterial activity against multidrug-resistant Staphylococcus aureus isolate 1717 in presence of amoxicillin by broth microdilution assay; assay type: functional; how it was run: as §1
# [30] = test system: Staphylococcus aureus; test: Synergistic antibacterial activity against multidrug-resistant Staphylococcus aureus isolate 2490 in presence of cloxacillin by broth microdilution assay; assay type: functional; how it was run: as §1
# [31] = test system: Staphylococcus aureus; test: Antibacterial activity against multidrug-resistant Staphylococcus aureus isolate 774 by broth microdilution assay; assay type: functional; how it was run: as §3
# [32] = test system: Staphylococcus aureus; test: Synergistic antibacterial activity against multidrug-resistant Staphylococcus aureus isolate 2516 assessed as fractional Inhibitory concentration index in presence of cefuroxime by broth microdilution assay; assay type: functional; how it was run: as §4
# [33] = test system: Staphylococcus aureus; test: Synergistic antibacterial activity against multidrug-resistant Staphylococcus aureus isolate 3267 in presence of cloxacillin by broth microdilution assay; assay type: functional; how it was run: as §2
# [34] = test system: Staphylococcus aureus; test: Synergistic antibacterial activity against multidrug-resistant Staphylococcus aureus isolate 1344 in presence of methicillin by broth microdilution assay; assay type: functional; how it was run: as §1
# [35] = test system: Staphylococcus aureus; test: Synergistic antibacterial activity against multidrug-resistant Staphylococcus aureus isolate 231 assessed as fractional Inhibitory concentration index in presence of amoxicillin by broth microdilution assay; assay type: functional; how it was run: as §4
# [36] = test system: Staphylococcus aureus; test: Synergistic antibacterial activity against multidrug-resistant Staphylococcus aureus isolate 1749 in presence of amoxicillin by broth microdilution assay; assay type: functional; how it was run: as §1
structure (smiles),measurement,setting,value
CCCCCCCCCNc1ccc(F)c(C(N)=O)c1F,MIC,[1],4 µg/mL
same,MIC,[2],4 µg/mL
same,MIC,[3],1 µg/mL
same,MIC,[4],2 µg/mL
same,MIC,[5],16 µg/mL
same,MIC,[6],2 µg/mL
same,MIC,[7],4 µg/mL
same,MIC,[8],32 µg/mL
same,MIC,[9],2 µg/mL
same,fractional inhibitory concentration index (FICI),[10],1.3
same,fractional inhibitory concentration index (FICI),[11],10
same,MIC,[12],8 µg/mL
same,MIC,[13],2 µg/mL
same,MIC,[14],4 µg/mL
same,MIC,[15],16 µg/mL
same,MIC,[16],4 µg/mL
same,fractional inhibitory concentration index (FICI),[17],0.6
same,fractional inhibitory concentration index (FICI),[18],0.2
same,MIC,[19],2 µg/mL
same,fractional inhibitory concentration index (FICI),[20],0.6
same,MIC,[21],1 µg/mL
same,bioavailability,[22],13%
same,MIC,[23],4 µg/mL
same,fractional inhibitory concentration index (FICI),[24],1
same,MIC,[25],2 µg/mL
same,MIC,[26],2 µg/mL
same,MIC,[27],8 µg/mL
same,fractional inhibitory concentration index (FICI),[28],1
same,MIC,[29],2 µg/mL
same,MIC,[30],1 µg/mL
same,MIC,[31],512 µg/mL
same,fractional inhibitory concentration index (FICI),[32],0.1
same,MIC,[33],1 µg/mL
same,MIC,[34],4 µg/mL
same,fractional inhibitory concentration index (FICI),[35],0.5
same,MIC,[36],2 µg/mL
